Laboratory results reported in ChEMBL document CHEMBL1124725, “Inhibition of steroid 5 alpha-reductase by unsaturated 3-carboxysteroids” (J Med Chem, 1990).

Key:
[1] = target: T1, 3-oxo-5-alpha-steroid 4-dehydrogenase 2 (Homo sapiens, UniProt P31213); test: In vitro inhibition of Steroid 5-alpha-reductase in human prostatic tissue.; details: read-out: Ki app
T1 sequence (P31213 whole entry): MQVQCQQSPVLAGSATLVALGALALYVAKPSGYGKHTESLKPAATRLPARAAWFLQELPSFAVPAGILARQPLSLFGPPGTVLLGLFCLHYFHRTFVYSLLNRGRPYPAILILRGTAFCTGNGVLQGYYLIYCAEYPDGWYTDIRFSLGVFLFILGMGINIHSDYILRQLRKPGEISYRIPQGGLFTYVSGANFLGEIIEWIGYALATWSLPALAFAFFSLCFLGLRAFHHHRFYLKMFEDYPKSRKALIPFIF
Method in brief: (§1)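 Microsomes from surgically derived benign hyperplastic human prostate. Incubation was in 50 mM sodium citrate, pH 5.0, with 400 μM NADPH at 37 °C for 20–30 min, with ≤20% of T consumed. The reaction was quenched with ethyl acetate, and the read-out was total 5α-reduced products (DHT + ADIOL). Ki,app came from Dixon plots, or IC50 if nonlinear; ranges span microsome preparations.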

[2] = target: T2, Steroid 5-alpha-reductase (Rattus norvegicus, UniProt P24008+P31214); test: In vitro inhibition of Steroid 5-alpha-reductase in rat ventral prostates.; format: tissue-based, Prostate gland
T2 sequence (P24008 whole entry): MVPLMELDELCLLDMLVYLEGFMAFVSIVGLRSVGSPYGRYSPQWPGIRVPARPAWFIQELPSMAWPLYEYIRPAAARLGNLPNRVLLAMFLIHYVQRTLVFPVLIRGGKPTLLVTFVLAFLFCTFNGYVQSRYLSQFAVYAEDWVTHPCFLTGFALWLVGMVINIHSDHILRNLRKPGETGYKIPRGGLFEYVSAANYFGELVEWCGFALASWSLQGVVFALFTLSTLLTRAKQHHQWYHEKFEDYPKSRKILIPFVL
T2 sequence (P31214 whole entry): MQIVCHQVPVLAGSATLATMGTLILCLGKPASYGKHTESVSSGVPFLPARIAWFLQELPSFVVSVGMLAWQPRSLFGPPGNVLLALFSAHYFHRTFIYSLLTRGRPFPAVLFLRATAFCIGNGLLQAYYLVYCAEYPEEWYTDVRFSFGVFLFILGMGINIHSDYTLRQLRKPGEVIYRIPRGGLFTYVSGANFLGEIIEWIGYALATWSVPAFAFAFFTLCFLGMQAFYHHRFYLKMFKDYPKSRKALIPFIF
Method in brief: (§2)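 Rat ventral prostate microsomes were incubated with [14C]T (1.2 μM) and test compound (0–10 μM), both dried from ethanol. Buffer was 20 mM sodium phosphate, pH 6.6, with 400 μM NADPH, at 37 °C for 20–30 min, keeping T consumption ≤20%. After ethyl acetate quench, DHT plus […] formation was measured. Apparent Ki came from Dixon analysis, or IC50 for hyperbolic inhibition; ranges reflect different enzyme preparations.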

[3] = target: T1, 3-oxo-5-alpha-steroid 4-dehydrogenase 2; test: In vitro inhibitory activity against 5-alpha reductase was determined in human prostatic tissue expressed as apparent inhibition constant; details: read-out: Ki app
Method in brief: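 Microsomes from surgically obtained benign hyperplastic human prostate; 50 mM sodium citrate, pH 5.0, 37 °C, 20–30 min. Substrate [14C]testosterone 1.2 μM, NADPH 400 μM final, inhibitor 0–10 μM. Read-out is conversion to total 5α-reduced metabolites (DHT plus 5α-androstanediol), keeping T consumption ≤20%. Ki,app from Dixon analysis for linear inhibitors; ranges given across microsome preparations.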

[4] = target: T2, Steroid 5-alpha-reductase; test: In vitro inhibitory activity against 5-alpha reductase was determined in rat ventral prostates expressed as apparent inhibition constant; format: tissue-based, Prostate gland; method in brief: as §2
[5] = target: T2, Steroid 5-alpha-reductase; test: In vitro inhibitory activity against Steroid 5-alpha-reductase was determined in rat ventral prostates expressed as apparent inhibition constant; Range is 35-50; format: tissue-based, Prostate gland; method in brief: as §2
[6] = target: T1, 3-oxo-5-alpha-steroid 4-dehydrogenase 2; test: In vitro inhibitory activity against Steroid 5-alpha-reductase was determined in human prostatic tissue expressed as apparent inhibition constant; Range is 7-18; details: read-out: Ki app
[7] = target: T2, Steroid 5-alpha-reductase; test: In vitro inhibitory activity against Steroid 5-alpha-reductase was determined in rat ventral prostates expressed as apparent inhibition constant; Range is 20-30; format: tissue-based, Prostate gland; method in brief: as §2
[8] = target: T1, 3-oxo-5-alpha-steroid 4-dehydrogenase 2; test: In vitro inhibitory activity against Steroid 5-alpha-reductase was determined in human prostatic tissue expressed as apparent inhibition constant; Range is 700-900
[9] = target: T1, 3-oxo-5-alpha-steroid 4-dehydrogenase 2; test: In vitro inhibitory activity against Steroid 5-alpha-reductase was determined in human prostatic tissue expressed as apparent inhibition constant; Range is 7-12; details: read-out: Ki app
Method in brief: as §1, with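 “prostate. [14C]T (1.2 μM) and inhibitor (0–10 μM) were dried down from ethanol.” for “prostate.”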

Row | Compound | Ki [1] [nM] | Ki app [2] [nM] | other results
1 | CC(C)N(C(=O)[C@H]1CCC2C3CC=C4C=C(C(=O)O)CC[C@]4(C)C3C=C[C@@]21C)C(C)C (stereo partly drawn) | 7 | 47 | 
2 | CC(C)N(C(=O)[C@H]1CCC2C3CC=C4C=C(C(=O)O)C=C[C@]4(C)C3CC[C@@]21C)C(C)C (stereo partly drawn) | 60 | 600 | 
3 | CC(C)N(C(=O)[C@H]1CCC2C3CC[C@H]4C=C(C(=O)O)CC[C@]4(C)C3CC[C@@]21C)C(C)C (stereo partly drawn) |  |  | Ki [3]: 30 nM; Ki app [4]: 70 nM
4 | CC(C)(C)NC(=O)[C@H]1CC[C@H]2[C@@H]3CC[C@H]4C=C(C(=O)O)CC[C@]4(C)[C@H]3CC[C@]12C | 110 | 11 | 
5 | CC(C)N(C(=O)[C@H]1CCC2C3CCC4=C(CCC(C(=O)O)=C4)C3CC[C@@]21C)C(C)C (stereo partly drawn) |  | 290 | 
6 | CC(C)N(C(=O)[C@H]1CCC2C3CC=C4C=C(C(=O)O)CC[C@@H]4C3CC[C@@]21C)C(C)C (stereo partly drawn) |  | 140 | 
7 | CC(C)N(C(=O)[C@H]1CCC2C3CC=C4C=C(C(=O)O)CC[C@]4(C)C3CC[C@@]21C)C(C)C (stereo partly drawn) |  |  | Ki app [5]: 35 nM; Ki [6]: 7 nM
8 | CC(C)N(C(=O)[C@H]1CCC2C3CCC4=CC(C(=O)O)=CC[C@]4(C)C3CC[C@@]21C)C(C)C (stereo partly drawn) | 52 | 120 | 
9 | CC(C)N(C(=O)[C@H]1CCC2C3CC[C@H]4CC(C(=O)O)=CC[C@]4(C)C3CC[C@@]21C)C(C)C (stereo partly drawn) | 85 | 110 | 
10 | CC(C)(C)NC(=O)[C@H]1CC[C@H]2[C@@H]3CC=C4C=C(C(=O)O)CC[C@]4(C)[C@H]3CC[C@]12C [EPRISTERIDE] |  |  | Ki app [7]: 20 nM
11 | CC(CO)[C@@H]1CCC2C3CCC4C=C(C(=O)O)CC[C@]4(C)C3CC[C@@]21C (stereo partly drawn) | 5000 | 155 | 
12 | CC(C)N(C(=O)[C@H]1CC[C@H]2[C@@H]3CC[C@H]4CC(C(=O)O)CC[C@]4(C)[C@H]3CC[C@]12C)C(C)C (stereo partly drawn) | 2200 | 340 | 
13 | CC(C)N(C(=O)[C@H]1CCC2C3C=CC4=CC(C(=O)O)=CC[C@]4(C)C3CC[C@@]21C)C(C)C (stereo partly drawn) |  | 300 | Ki [9]: 7 nM
14 | C[C@]12CCC(C(=O)O)=CC1=CCC1C2CC[C@@]2(C)C1CC[C@@H]2C#N (stereo partly drawn) | 790 | 140 | 

The next lines start with results.

Row | Ki [1] [nM] | Ki app [2] [nM] | Compound | other results
15 | 62 | 65 | CC(C)N(C(=O)[C@H]1CCC2C3CC[C@H]4C=C(C(=O)O)C=C[C@]4(C)C3CC[C@@]21C)C(C)C (stereo partly drawn) | 
16 |  | 35 | CC(C)N(C(=O)[C@H]1CC[C@H]2[C@@H]3CC[C@H]4C(F)=C(C(=O)O)CC[C@]4(C)[C@H]3CC[C@]12C)C(C)C | 
17 | 35 | 70 | CC1=C(C(=O)O)CC[C@@]2(C)C1=CCC1C2CC[C@@]2(C)C1CC[C@@H]2C(=O)N(C(C)C)C(C)C (stereo partly drawn) | 
18 | 320 | > 10000 | CC(C)N(C(=O)[C@H]1CCC2C3CCC4=C[C@@](O)(C(=O)O)CC[C@]4(C)C3CC[C@@]21C)C(C)C (stereo partly drawn) | 
19 |  | 200 | CC1=C2C=C(C(=O)O)CC[C@]2(C)C2CC[C@@]3(C)C(CC[C@@H]3C(=O)N(C(C)C)C(C)C)C2C1 (stereo partly drawn) | 
20 | 200 | 2000 | CC(C)N(C(=O)[C@H]1CCC2C3CCC4=C[C@@H](C(=O)O)CC[C@]4(C)C3CC[C@@]21C)C(C)C (stereo partly drawn) | 
21 |  | 1000 | CC(C)N(C(=O)[C@H]1CCC2C3CC(C(F)(F)F)=C4C=C(C(=O)O)CC[C@]4(C)C3CC[C@@]21C)C(C)C (stereo partly drawn) | IC50 [8]: 700 nM
22 | 570 | > 10000 | CC(C)N(C(=O)[C@H]1CCC2C3CCC4=C[C@H](C(=O)O)CC[C@]4(C)C3CC[C@@]21C)C(C)C (stereo partly drawn) | 
23 | 220 | > 10000 | CC(C)N(C(=O)[C@H]1CCC2C3CCC4=C[C@](O)(C(=O)O)CC[C@]4(C)C3CC[C@@]21C)C(C)C (stereo partly drawn) | 
24 | 32 | 33 | CC(C)N(C(=O)[C@H]1CCC2C3CC(F)=C4C=C(C(=O)O)CC[C@]4(C)C3CC[C@@]21C)C(C)C (stereo partly drawn) | 
